UHRF1 binding = human UHRF1 methylated DNA binding inhibitors | Q96T88 | UHRF1 binding to methylated oligo, TR-FRET | inhibition, % at 4.4 µM | hit rate 0.75% among 370,000; in the data active = inhibition above about 21%;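 note: UHRF1 SRA domain binding a hemimethylated CpG hairpin DNA probe; 0% = median of test compound wells and 100% = reference inhibitor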
MBD2 DNA inh = blocks human MBD2 binding to methylated DNA. Q9UBB5. TR-FRET, MBD2 binding to methylated oligonucleotide. inhibition, % at 4.4 µM. hit rate 0.31% among 370,000. AID 686964; in the data active = inhibition above about 13%
DDE Tn7 FP inh = disrupts Tn7 cyclic peptide binding to fibrin D-Dimer-E complex; AID 720508; P02675; FP displacement of FITC-Tn7 peptide from fibrin DD(E); 0% = median of compound wells per plate; inhibition, % at 8.3 µM; hit rate 0.13% among 370,000;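 active = inhibition above the mean of compounds falling within the control limits plus 3 SD of them, cut at about 14% in these data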;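 note: 0% = plate median of compound wells and 100% = 10 µM Aha-Tn7 peptide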
Target sequence (P02675 whole entry, looked up): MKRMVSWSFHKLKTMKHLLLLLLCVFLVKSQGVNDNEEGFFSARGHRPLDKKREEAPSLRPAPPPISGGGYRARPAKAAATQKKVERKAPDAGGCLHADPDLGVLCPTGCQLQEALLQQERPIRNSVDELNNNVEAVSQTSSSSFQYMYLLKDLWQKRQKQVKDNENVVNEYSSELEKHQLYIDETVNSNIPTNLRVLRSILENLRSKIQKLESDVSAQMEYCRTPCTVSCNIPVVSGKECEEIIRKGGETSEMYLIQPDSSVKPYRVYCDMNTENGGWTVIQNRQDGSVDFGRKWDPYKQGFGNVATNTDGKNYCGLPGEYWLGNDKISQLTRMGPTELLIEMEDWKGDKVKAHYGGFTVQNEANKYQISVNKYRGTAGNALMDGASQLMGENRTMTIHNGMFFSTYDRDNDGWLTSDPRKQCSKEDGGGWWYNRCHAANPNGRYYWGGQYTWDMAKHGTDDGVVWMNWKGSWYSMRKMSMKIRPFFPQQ
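Assay system: Fibrin-DD(E) protein isolated from polymerized human fibrin clots; read-out basis: percent inhibition; medium: Tris/NaCl/CaCl2 buffer, pH 7.8; signal: FP measurement; incubation: 10 min plus 3 h, room temperature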
DDE Tn6 FP inh = disrupts Tn6 cyclic peptide binding to fibrin D-Dimer-E complex | P02675 | Fibrin DD(E) TRITC-Tn6 fluorescence polarization displacement | inhibition, % at 8.3 µM | hit rate 0.21% among 370,000 | AID 720509;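 active = inhibition above a per-campaign cutoff: mean of compounds within control limits plus 3 SD, cut at about 15% in these data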;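 note: 0% = median of all compound wells on the plate and 100% = blocking peptide control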
LEDGF integ inh = blocks HIV-1 LEDGF/p75-dependent DNA integration; TR-FRET IN-LEDGF/p75 DNA integration, Eu/Cy5; inhibition, % at 3.7 µM; hit rate 0.64% among 370,000; AID 743269;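 active = inhibition above the screen-wide mean plus 3 SD, cut at about 13% in these data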;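 note: signal is the Cy5 over europium emission ratio at 671 and 618 nm; 0% = plate median of compound wells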
TDP2 absorb = blocks human TDP2 phosphodiesterase activity; O95551; recombinant TDP2, T5PNP hydrolysis, p-nitrophenol absorbance 415 nm; inhibition, % at 12.8 µM; hit rate 0.34% among 370,000; AID 720702;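 active = inhibition above the mean of all tested compounds plus 3 SD, set per campaign, cut at about 25% in these data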;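 note: 0% = DMSO with enzyme and 100% = buffer with substrate but no TDP2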
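Material: recombinant human TDP2; quantity: TDP2 enzyme at 120 nM final; medium: Tris-HCl pH 7.5 with MgCl2; compound: single concentration, 12.8 µM nominal, with 1% DMSO; incubation: 2 h enzyme incubation at 37 °C; signal: epi absorbance; measure: percent inhibition; benchmarks: high control without enzyme, low control DMSO plus TDP2; repeats: singlicate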
TDP2 inh conf = confirmation of human TDP2 inhibitors; recombinant human TDP2, absorbance read-out; AID 743263; inhibition, % at 12.8 µM; shares compounds with TDP2 absorb; hit rate 22% among 1,100; in the data active = inhibition above about 25%;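 note: 0% = vehicle with enzyme and 100% = no enzyme buffer only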
An asterisk follows results filed as active; nt = no result shown. Shown are actives, neighbours in structure and some others; about 1.9% of the full set was active somewhere.

SMILES	UHRF1 binding	MBD2 DNA inh	DDE Tn7 FP inh	DDE Tn6 FP inh	LEDGF integ inh	TDP2 absorb	TDP2 inh conf
CC(=O)c1nc(N2C(=O)CC(Cc3cc(C)cc(C)c3)C2=O)sc1C (centres undefined)	-5.6	-5.2	-1.4	-0.1	4.4	0.8	nt
O=C1c2ccccc2CCC12N=NCC2c1ccc(Br)cc1 (centres undefined)	2.5	1.1	-1.6	1.2	-5.7	-4.9	nt
O=C1CCC[C@H]2CC3(CC[C@]24CCCN14)OCCO3	-2.3	-5.2	4.2	4.7	-4.8	-3.0	nt
COc1ccc2ccc3c(c2c1)N=C[C@]1(O3)N(C)c2ccccc2C1(C)C	9.1	-4.5	-2.3	2.5	7.3	41.2*	0.2
COc1cccc(N(CC(=O)NC2CCCCC2)C(=O)CCC(=O)Nc2nccs2)c1	-3.1	1.9	3.6	5.2	2.1	28.7*	4.2
O=C(Nc1ccc(C(F)(F)F)cc1)OC1CCC12CCCCC2 (centres undefined)	-2.2	4.6	3.6	-4.5	6.6	0.1	nt
CC(=O)N(C1=C(Cl)C(=O)c2ccccc2C1=O)C1CCCCC1	-0.6	-10.3	-9.0	-0.5	10.9	57.0*	46.7*
COc1ccc(CNC(=O)CCCNC(=O)c2ccc(Cl)cc2)cc1OC	3.7	1.2	-2.2	5.3	-5.2	33.1*	-0.3
CC(c1ccc(Cl)cc1)N(CCN(C)C)c1ccccn1 (centres undefined)	-4.8	0.2	-3.5	-1.4	0.5	0.1	nt
COc1ccc(-c2csc3ncnc(N4CCN(S(=O)(=O)c5cccc(C(F)(F)F)c5)CC4)c23)cc1	3.7	1.9	-7.9	-5.0	4.1	24.7*	0.8
CCCc1nnc(NC(=O)CCC(=O)N2CCCCC2)s1	-4.0	3.6	0.5	-2.7	-1.7	26.2*	-6.1
Cc1ccc(OCCN2CCCC2)cc1	-4.4	-6.2	10.8	-5.2	-0.1	24.6*	11.4
O=c1[nH]c(Nc2ccccn2)cc2ccccc12	-5.1	-10.8	2.6	-2.2	7.2	49.1*	27.4*
CCOC(=O)[C@]12CCCC3=C1N(CCC3)C(=O)[C@@H](CC(=O)N1CCC(c3ccccc3)CC1)C2	1.0	-0.6	4.1	-4.3	-1.5	-6.0	nt
COC(=O)C[C@@H]1CC[C@H](NC(=O)Cc2ccccn2)[C@@H](CO)O1	-1.2	3.6	0.6	-11.2	0.1	27.5*	-0.8
CCOc1ccc(NC(=O)CN(C)C(=O)c2ccccc2OCc2c(C)noc2C)cc1OCC	-0.3	-2.1	-3.3	4.3	-2.1	25.6*	9.7
OC(CNCc1ccc(Cl)cc1)COc1ccccc1 (centres undefined)	-0.8	-8.9	-0.4	-0.2	1.7	24.6*	-2.1
COC(=O)C1=C(C)N(Cc2ccc(Br)cc2)C(=S)NC1c1ccc(OC)cc1 (centres undefined)	-1.3	3.6	1.4	-3.5	-0.3	0.0	nt
NS(=O)(=O)c1ccc(CNS(=O)(=O)c2ccc3ccccc3c2)cc1	0.7	3.6	5.0	-1.0	-2.9	-4.1	nt
CC[C@H](C)[C@H](NC(N)=O)C(=O)NCCc1ccc(OC)c(OC)c1	-0.3	1.6	8.6	4.0	-1.4	24.7*	11.1
CN(C)c1cccc(C(=O)OCC(=O)N(Cc2ccccc2)C2CCS(=O)(=O)C2)c1 (centres undefined)	19.0	9.5	-3.2	-0.8	6.2	38.5*	-11.0
COc1ccc(Cc2nnc(SCC(=O)NC(C)c3ccccc3)o2)cc1 (centres undefined)	2.6	2.6	3.5	2.2	-0.9	71.7*	-6.2
CCOc1cc(C(=O)N/N=C/c2ccoc2)cc(OCC)c1OCC	-2.3	1.7	2.2	-5.3	-1.1	1.2	nt
C[C@@H]1Cn2cnc(C(=O)N3CCN(C(=O)OC(C)(C)C)CC3)c2C(=O)N1	-1.2	-9.2	5.2	6.9	-3.4	3.4	nt
Nc1[nH]c(C(=O)c2ccccc2)c(-c2cccc3ccccc23)c1C(=O)c1ccc(Br)cc1	-4.2	-5.0	-0.1	5.1	5.5	-7.9	nt
SMILES	UHRF1 binding	MBD2 DNA inh	DDE Tn7 FP inh	DDE Tn6 FP inh	LEDGF integ inh	TDP2 absorb	TDP2 inh conf
CCN(CC)S(=O)(=O)c1cccc(C(=O)OCC(=O)Nc2ccccc2OC(F)F)c1	-0.1	0.1	-2.0	12.7	-0.3	64.1*	-6.9
CCCCc1c(-c2ccccc2OC)ncn1Cc1c(F)cccc1F	-0.1	2.1	9.9	3.1	1.3	3.4	nt
O=C(NCc1cccnc1)c1ccc2c(c1)N(Cc1ccccc1)CCS2	-3.0	3.2	6.6	2.5	-1.9	24.9*	-3.4
O=C(COC(=O)c1n[nH]c2ccccc12)Nc1ccccc1	2.3	2.1	4.7	-3.5	0.0	-0.1	nt
Cc1cccc(C)c1N1C(=O)[C@@H]2C(c3ccccc3Cl)=NO[C@@H]2C1=O	2.0	-4.2	-2.9	2.8	1.1	4.6	nt
CC(C)(C)/C(COc1ccccc1[N+](=O)[O-])=N/O	1.8	-2.3	1.4	3.5	2.4	-3.4	nt
O=C(CN1C(=O)S/C(=C\c2ccc(F)cc2)C1=O)Nc1cccc(S(=O)(=O)NCc2ccco2)c1	-3.5	-2.8	2.5	7.4	-1.6	27.2*	0.2
CC(=O)Nc1ccc(S(=O)(=O)Nc2nc3ccccc3nc2Nc2cccc(O)c2)cc1	-2.0	1.3	11.1	1.9	1.2	-3.0	nt
CCOC(=O)c1ccccc1NC(=S)N1CCC(N2CCCCC2)CC1	2.4	4.4	1.1	-1.5	-4.7	33.6*	2.8
CC(C)(C)NC(=O)C(=O)NC(=O)c1c(F)cccc1Cl	-0.3	4.2	5.0	3.2	0.4	43.4*	-5.3
CCC(=O)Nc1cccc(NC(=S)NC(=O)c2ccccc2Cl)c1	3.5	-0.7	2.2	-4.6	3.5	0.1	nt
CN(C)/C=C(/C(=O)c1ccccc1Cl)S(=O)(=O)c1ccccc1	1.2	-2.0	-2.4	-8.9	-0.1	-0.1	nt
Cc1noc(C)c1C(C)C1=CCCCC1 (centres undefined)	-0.9	-11.0	10.6	5.5	1.1	6.9	nt
CC(=O)c1c[nH]c(C(=O)NCC2CCCO2)c1 (centres undefined)	0.1	-2.2	-5.1	-1.3	-0.5	1.1	nt
CC(C)c1[nH]nc2c1C(c1ccccc1)N(Cc1ccccc1)C2=O (centres undefined)	1.1	1.3	-3.5	-5.1	-3.2	-5.0	nt
CCOc1ccc(CN2CCC(C(=O)N3CCN(c4ccccc4F)CC3)CC2)cc1OC	13.1	3.2	-9.1	-5.1	8.3	33.5*	-0.1
